Series [1] is described as follows: Antiproliferative activity against human HCC827 cells after 48 hrs by MTT assay. The series is classed as functional, cell-based. The settings on record: HCC827, 48 h. For orientation: Tetrazolium assays rely on reduction of a dye to a coloured formazan, in cell work by metabolically active cells.
For series [2], the system named is HepG2. Description: Cell cycle arrest in human HepG2 cells assessed as accumulation at G2/M phase at 0.5 uM after 24 hrs by flow cytometry (reference value: 11.29%). The series is classed as functional.
For another series, the system named is SK-OV-3. As to the kind of experiment: Antitumor activity against human SKOV3 cells xenografted in Balb/c athymic nude mouse assessed as tumor growth inhibition at 20 mg/kg, ip administered daily after 42 days. It counts as functional. To be noted: SK-OV-3, ip, 1008 h, read-out: TGI. In a few lines: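 Female Balb/C athymic nude mice, 5-6 weeks old, bearing s.c. right-flank SK-OV-3 xenografts implanted in HBSS. At about 100 mm3, groups of 6 given vehicle, 5-FU 10 mg/kg or compound 20 mg/kg i.p. daily. Tumors measured every 2 days (π/6 × L × W²); inhibition = (1 − treated/control tumor weight) × 100%.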

In series [3] the test system is HepG2. Description: Induction of apoptosis in human HepG2 cells assessed as early apoptotic cells at 0.5 uM after 24 hrs by annexin V/propidium iodide staining-based flow cytometry (reference value: 0.87%). The series is classed as functional.
The subject of series [4] is HepG2. Description: Induction of apoptosis in human HepG2 cells assessed as early apoptotic cells at 1 uM after 48 hrs by annexin V/propidium iodide staining-based flow cytometry (reference value: 0.87%). The series is classed as functional.
The subject of series [5] is HCT-116. As to the kind of experiment: Induction of apoptosis in human HCT116 cells assessed as late apoptotic cells at 0.5 uM after 48 hrs by annexin V/propidium iodide staining-based flow cytometry (reference value: 1.71%). The series is classed as functional. A general note: Flow cytometry measures light scatter and fluorescence of single cells or particles in a stream.

The subject of series [6] is HCT-116. Description: Induction of apoptosis in human HCT116 cells assessed as viable cells at 0.2 uM after 24 hrs by annexin V/propidium iodide staining-based flow cytometry (reference value: 92%). It counts as functional. The settings on record: HCT-116, 24 h, read-out: Activity.
Series [7] deals with HepG2. As to the kind of experiment: Cell cycle arrest in human HepG2 cells assessed as accumulation at G2/M phase at 1 uM after 24 hrs by flow cytometry (reference value: 11.29%). It counts as functional.
In a further series the test system is Mus musculus. As to the kind of experiment: Toxicity in Balb/c athymic nude mouse xenografted with human HCT116 cells assessed as change in feeding and animal behavior at 20 to 50 mg/kg, ip administered daily. The series is classed as organism-based, HCT-116. The settings on record: in vivo.
In series [8] the test system is HepG2. Description: Induction of apoptosis in human HepG2 cells assessed as late apoptotic cells at 0.5 uM after 24 hrs by annexin V/propidium iodide staining-based flow cytometry (reference value: 3.74%). The series is classed as functional.
The subject of series [9] is HCT-116. As to the kind of experiment: Induction of apoptosis in human HCT116 cells assessed as early apoptotic cells at 1 uM after 24 hrs by annexin V/propidium iodide staining-based flow cytometry (reference value: 2.83%). The series is classed as functional. A digest of the protocol:
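HCT116 cells treated with compound or DMSO for 24 or 48 h, trypsinized, washed twice in PBS and dual-stained with annexin-V and PI. Analysed by flow cytometry: early apoptotic cells scored as annexin-V+/PI−, late apoptotic cells as annexin-V+/PI+.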

Series [10] has as its system HCT-116. As to the kind of experiment: Antitumor activity against human HCT116 cells xenografted in ip dosed Balb/c athymic nude mouse assessed as tumor growth inhibition administered daily. The series is classed as functional, organism-based. A digest of the protocol: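 Female Balb/C athymic nude mice, 5-6 weeks old, implanted s.c. in the right flank with HCT116 cells in 100 µL HBSS. Tumor volume (π/6 × L × W²) and body weight measured every 2 days. Inhibition = (1 − treated/control tumor weight) × 100%.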
(In general: In xenograft studies the graft and the host belong to different species.)

The test system of series [11] is HepG2. Description: Induction of apoptosis in human HepG2 cells assessed as late apoptotic cells at 0.2 uM after 48 hrs by annexin V/propidium iodide staining-based flow cytometry (reference value: 3.74%). The series is classed as functional.
Series [12] deals with HUVEC. As to the kind of experiment: Antiproliferative activity against HUVEC after 48 hrs by MTT assay. The series is classed as cell-based. The settings on record: Homo sapiens. A digest of the protocol:
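HUVECs isolated from umbilical cord veins and grown in EBM-2 with growth factors at 37 °C, 5% CO2. Log-phase cells at 40,000-50,000 cells/mL exposed to a compound dilution series for 48 h. MTT added for 3 h, formazan dissolved in DMSO, absorbance read at 570 nm. IC50 taken from percent growth versus untreated control.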

Series [13] has as its system HCT-116. Description: Induction of apoptosis in human HCT116 cells assessed as viable cells at 1 uM after 24 hrs by annexin V/propidium iodide staining-based flow cytometry (reference value: 92%). The series is classed as functional. To be noted: HCT-116, 24 h, read-out: Activity.
Series [14] concerns HCT-116. As to the kind of experiment: Induction of apoptosis in human HCT116 cells assessed as necrotic cells at 0.5 uM after 24 hrs by annexin V/propidium iodide staining-based flow cytometry (reference value: 3.49%). The series is classed as functional.
For series [15], the system named is HCT-116. As to the kind of experiment: Cell cycle arrest in human HCT116 cells assessed as accumulation at G2/M phase at 0.2 uM after 24 hrs by flow cytometry (reference value: 20.36%). The series is classed as functional.
The test system of series [16] is HepG2. Description: Induction of apoptosis in human HepG2 cells assessed as viable cells at 0.5 uM after 24 hrs by annexin V/propidium iodide staining-based flow cytometry (reference value: 89.8%). It counts as functional. The settings on record: HepG2, 24 h, read-out: Activity.
The subject of series [17] is HUVEC. Description: Antivascular activity against HUVEC assessed as aggregation of cells in small clumps at 250 to 500 nM after 8 hrs by Matrigel assay. It counts as functional, cell-based. To be noted: Homo sapiens. A digest of the protocol:
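Wells of prechilled plates coated with Matrigel and solidified 45 min at 37 °C. HUVECs (1 × 10^4) in EBM-2 containing compound (125-500 nM) seeded onto the gel and incubated 8 h at 37 °C. Capillary networks photographed at 100×; tubule numbers and line lengths counted manually.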

Series [18] deals with HCT-116. Description: Induction of apoptosis in human HCT116 cells assessed as viable cells at 0.2 uM after 48 hrs by annexin V/propidium iodide staining-based flow cytometry (reference value: 92%). The settings on record: HCT-116, 48 h, read-out: Activity. It counts as functional.
For series [19], the system named is HepG2. Description: Induction of apoptosis in human HepG2 cells assessed as early apoptotic cells at 0.2 uM after 24 hrs by annexin V/propidium iodide staining-based flow cytometry (reference value: 0.87%). The series is classed as functional.
Series [20] relates to HepG2. As to the kind of experiment: Induction of apoptosis in human HepG2 cells assessed as necrotic cells at 0.2 uM after 48 hrs by annexin V/propidium iodide staining-based flow cytometry (reference value: 1.59%). It counts as functional.
In series [21] the test system is HepG2. Description: Antimitotic activity in human HepG2 cells assessed as demolishment of microtubule at 0.5 uM after 24 hrs by DAPI staining-based immmunofluorescence assay. It counts as functional, cell-based. In a few lines:
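HepG2 cells seeded in 6-well plates and treated with compound. Fixed in 4% paraformaldehyde, permeabilized with 0.5% Triton X-100 in PBS, blocked 30 min in 5% goat serum at room temperature. Stained with monoclonal anti-α-tubulin 1 h at room temperature, then fluorescent secondary antibody, nuclei labelled with DAPI. Viewed by fluorescence microscopy.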

Series [22] deals with HepG2. Description: Induction of apoptosis in human HepG2 cells assessed as early apoptotic cells at 0.2 uM after 48 hrs by annexin V/propidium iodide staining-based flow cytometry (reference value: 0.87%). It counts as functional.

In general, IC50 refers to the point on the concentration scale where inhibition reaches its midpoint. A higher IC50 goes with weaker potency in that assay.

Activity calls are given as the source filed them. No cut-off for these calls is given here.

On to `CCOc1ccc(-c2nc(N)sc2-c2cc(OC)c(OC)c(OC)c2)cc1`, for which the values for the 50% inhibitory concentration (IC50) (in series [1]; with HUVEC [12]) were 97 nM and 40.2 nM, respectively. Further, the Activity is reported as 62.63% with HepG2 [2]; 11.2% in the series on HepG2 [3]; 74% in the series with HepG2 [4]; 26.2% in the series on HCT-116 [5]; 83.67% in the series on HepG2 [7]; “Non-toxic” in the series with Mus musculus. Besides, the Activity was 7.86% with HepG2 [8]; 17.6% in the series on HCT-116 [9]; “Dose-dependent effect” in the series with HCT-116 [10]; 4.17% with HepG2 [11]; 3.5% in the series on HCT-116 [14]; 48.79% in the series on HCT-116 [15]. Also, the figures for the Activity in the series with HepG2 [19], in the series with HepG2 [20] and in the series with HepG2 [22] were 10.08%, 0.79% and 66.6%, respectively. In addition, in the series with SK-OV-3, the inhibition in vivo at 20 mg/kg is 49.6%. The values for the viability at 0.2 µM in the series with HCT-116 [6] and in the series on HCT-116 [18] were 80.4% and 31.1%, respectively. In the series on HCT-116 [13], the viability at 1 µM stood at 62.1%. In the series on HepG2 [16], the viability at 0.5 µM was 80.7%. The result with HUVEC [17] and in the series with HepG2 [21] was Active.

Source of the values: ChEMBL document CHEMBL3596186, “Synthesis and biological evaluation of diarylthiazole derivatives as antimitotic and antivascular agents with potent antitumor activity” (Bioorg Med Chem, 2015).
